Legend:
Format in all cases: functional
Mus musculus [1] = species: Mus musculus; assay: Analgesic activity relative to aspirin as 1 in 8 mice phenylquinone writhing assay
In short: (§1)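 Male mice, 18–20 g, dosed orally with test agent in aqueous vehicle (0.9% NaCl, 0.5% Na carboxymethylcellulose, 0.4% polysorbate 80, 0.9% benzyl alcohol, 97.3% water) 20 min before intraperitoneal phenylquinone. Writhing observed over the following 10 min. Potency relative to aspirin taken from dose-response plots by analysis of variance.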

Rattus norvegicus = assay: Antiinflammatory activity relative to phenyl butazone as 1 in rat carrageenan paw edema assay
In short: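 Female rats, 80–90 g, six per dose group, at least four dose levels. Test agent given orally 1 h before carrageenan injection into one hind paw, in vehicle of 0.9% NaCl, 0.5% Na carboxymethylcellulose, 0.4% polysorbate 80, 0.9% benzyl alcohol, 97.3% water. Rats killed 4 h after dosing and both hind paws weighed. Potency relative to phenylbutazone from dose-response of % weight increase of treated over untreated paw, by analysis of variance.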

Mus musculus [2] = species: Mus musculus; assay: Analgesic activity relative to aspirin as 1 in 24 mice phenylquinone writhing assay; in short: as §1
Mus musculus [3] = species: Mus musculus; assay: Analgesic activity relative to aspirin as 1 in 32 mice phenylquinone writhing assay; in short: as §1
Mus musculus [4] = species: Mus musculus; assay: Analgesic activity relative to aspirin as 1 in 16 mice phenylquinone writhing assay; in short: as §1

Q: What does the source list for `O=C(O)Cc1ccc2c(c1)NCc1ccccc1C2=O`?
A: Relative activity (Mus musculus [1]): <0.7; Relative activity (Rattus norvegicus): 29

Q: What does the source list for `CC(C(=O)O)c1ccc2c(c1)N(C)Cc1ccccc1C2=O` (centres undefined)?
A: Relative activity (Mus musculus [2]): 1; Relative activity (Rattus norvegicus): 11

Q: What does the source list for `CN1Cc2ccccc2C(=O)c2ccc(CC(=O)O)cc21`?
A: Relative activity (Mus musculus [3]): <0.2; Relative activity (Rattus norvegicus): 7

Q: What does the source list for `COc1ccc2c(c1)CNc1cc(CC(=O)O)ccc1C2=O`?
A: Relative activity (Mus musculus [1]): <0.2; Relative activity (Rattus norvegicus): <0.1

Q: For `CC(=O)N1Cc2ccccc2C(=O)c2ccc(CC(=O)O)cc21`, which Relative activity (Mus musculus [1]) is on record?
A: <0.2

Q: What about the Relative activity (Rattus norvegicus) of the same compound?
A: <0.3

Q: For `COc1ccc2c(c1)CN(C)c1cc(CC(=O)O)ccc1C2=O`, which Relative activity (Mus musculus [4]) is on record?
A: <0.5

Q: What about the Relative activity (Rattus norvegicus) of the same compound?
A: 6.7

Q: How did the Relative activity (Mus musculus [4]) turn out when `CCN1Cc2ccccc2C(=O)c2ccc(CC(=O)O)cc21` was run?
A: <0.2

Q: And the Relative activity (Rattus norvegicus)?
A: 2.3

From ChEMBL document CHEMBL1121700, “Antiinflammatory 5,6-dihydro-11-oxodibenz[b,e]azepine-3-acetic acids” (1981)
